# Published values pooled from the literature.
# Compare with care: the assays were run in different laboratories.
# Target: Tyrosine-protein kinase ABL2 (ABL2, Homo sapiens, UniProt P42684)
Structure (SMILES),assay,setting,remaining binding
CSc1cccnc1N1CCN(Cc2nc3ccccc3[nH]2)CC1,"cell-free assay, competition with immobilised ligand",1 µM,98%
CC1CCCN1c1nccc(-c2cnn3ncccc23)n1 (stereo not drawn),binding,1 µM,100%
C[C@@H](c1ccc(-n2cnc3c(N)ncnc32)cc1)N1CCc2nn(C)c(Cc3ccccc3)c2C1=O,"binding, competition with immobilised ligand",0.1 µM,76%
CS(=O)(=O)N1CCCC(NC(=O)[C@H](CCC2CCCCC2)NC(=O)c2ccc(CNC(=O)c3cnc4ccccn34)cc2)C1 (stereo partly drawn),"cell-free assay, competition with immobilised ligand",0.1 µM,56%
CCN(CC)Cc1cc(Nc2ccnc3cc(Cl)ccc23)ccc1O,"cell-free assay, competition with immobilised ligand",0.1 µM,97%
COc1cnc(Nc2cccc(S(N)(=O)=O)c2)nc1N1CCN(c2ccccc2)C(=O)C1,"binding, competition with immobilised ligand",1 µM,100%
FC(F)(F)Oc1cccc(-c2cnc3ccc(-c4ccncc4)nn23)c1,"cell-free assay, competition with immobilised ligand",5 µM,76%
CNC(=O)c1cc(Oc2ccc(NC(=O)Nc3ccc(Cl)c(C(F)(F)F)c3)cc2)ccn1,"cell-free assay, competition with immobilised ligand",10 µM,33%
O=C(c1ccc(Nc2ncc(Cl)c(-c3ccc(Cl)s3)n2)cc1)N1CCC(N2CCCC2)CC1,"binding, competition with immobilised ligand",1 µM,56%
O=C(NCC1CCOCC1)c1n[nH]cc1NC(=O)c1c(F)cccc1F,"binding, competition with immobilised ligand",1 µM,100%
CCN(CC)CCNC(=O)c1c(C)[nH]c(/C=C2\C(=O)Nc3ccc(F)cc32)c1C,"cell-free assay, competition with immobilised ligand",10 µM,51%
O=C(NCCCC1CCCCC1)c1ccc(CNC(=O)c2cnn(-c3ccccc3)c2C(F)(F)F)cc1,"cell-free assay, competition with immobilised ligand",0.1 µM,87%
c1cnn2ncc(-c3ccnc(N4CCC45COC5)n3)c2c1,binding,1 µM,87%
C=CC(=O)N1CCC(C(=O)NCC(=O)N2CCN(c3nc(-c4cnc(N)nc4C(F)F)nc(N4CCOCC4)n3)CC2)CC1,"binding, competition with immobilised ligand",1 µM,91%
CC(C)(O)c1cncc(-c2nc3ccc(F)cc3n2C2CC2)c1,"cell-free assay, competition with immobilised ligand",1 µM,100%
CN1CC[C@H](c2c(O)cc(O)c3c(=O)cc(-c4ccccc4Cl)oc23)[C@H](O)C1,"cell-free assay, competition with immobilised ligand",0.1 µM,100%
Cn1nc(C(F)(F)F)cc1-c1cnc(N2CCc3cc(S(=O)(=O)Nc4c(F)cc(Cl)cc4F)cc(N4CCCC4=O)c32)nc1,"cell-free assay, competition with immobilised ligand",1 µM,100%
C[C@@H]1CCN(c2nccc(-c3cnn4ncccc34)n2)C1,binding,1 µM,76%
CS(=O)(=O)CCNCc1ccc(-c2ccc3ncnc(Nc4ccc(OCc5cccc(F)c5)c(Cl)c4)c3c2)o1,"cell-free assay, competition with immobilised ligand",10 µM,100%
COc1ccnn2ncc(-c3ccnc(N(C)C)n3)c12,binding,1 µM,86%
O=C(NCc1ncc(C(F)(F)F)cc1Cl)c1ccc2c(c1)C1(CCS(=O)(=O)CC1)[C@@H](C1CC1)N2S(=O)(=O)c1ccc(F)cc1,"cell-free assay, competition with immobilised ligand",1 µM,100%
Cc1c(-c2ccccc2)oc2c(C(=O)OCCN3CCCCC3)cccc2c1=O,"cell-free assay, competition with immobilised ligand",0.1 µM,100%
CN(C)c1nccc(-c2cnn3ncccc23)n1,binding,1 µM,99%
O=C(Nc1cccnn1)N1CC(C/C=C/c2cncc(Oc3ccc(C(F)(F)F)cn3)n2)C1,"cell-free assay, competition with immobilised ligand",1 µM,100%
O=C(NCCCN1CCOCC1)c1ccc(Nc2ncc(Cl)c(-c3ccc(Cl)s3)n2)cc1,"binding, competition with immobilised ligand",1 µM,67%
COc1ncc2cc3ccccc3nc2c1C#N,"cell-free assay, competition with immobilised ligand",5 µM,96%
CNC(=O)[C@@H]1CC[C@@H](n2c(-c3ccc4cnccc4c3)nc3ccc(C(=O)NCc4cccc(C(N)=O)c4)cc32)C1,"binding, competition with immobilised ligand",1 µM,98%
CN(C)c1ncc(F)c(-c2cnn3ncccc23)n1,binding,1 µM,100%
CO[C@@H](C)c1c(Nc2ccc([C@H](N(C)C(=O)C3CCS(=O)(=O)CC3)C(F)(F)F)cc2)cnc2cc(Cl)nn12,"cell-free assay, competition with immobilised ligand",1 µM,85%
COc1cc2ncnc(Nc3ccc(F)c(Cl)c3)c2cc1OCCCN1CCOCC1,"cell-free assay, competition with immobilised ligand",10 µM,83%
